Screening data deposited in PubChem BioAssay by several laboratories.
Sampled rows, rich in hits. Any-hit rate of the full collection: about 1%.
XiGFP reactiv: activators of X-chromosome reactivation in mouse fibroblasts; XiGFP mouse fibroblasts, % GFP-positive cells imaging, 3 d; cells co-treated with 5-aza-dC sensitizer; scaled so ellipticine positive control = 100%; activation, % at 7.58 µM; hit rate 0.055% among 360,000; AID 743238;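 active = mean normalized replicate activation at least 10% and every replicate at or above 10%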;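 also: 0% = median of on-plate neutral control wells and 100% = ellipticine 6 µM median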
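System: 68-5-11 XiGFP fibroblast line | Buffer or medium: DMEM containing 5-aza-dC | Compound: Single point | Times: Compounds 3 days, fix/stain 15 min at room temperature | Benchmarks: Positive control ellipticine, 6 µM final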
GAA850 FXN act: frataxin GAA850 promoter activation. HEK293 lucGAA850 FXN promoter luciferase reporter, 24 h; percent of 10 µM SAHA response. activation, % at 6 µM. hit rate 0.56% among 360,000;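 active = activation above the average of all compounds screened plus 3 SD, cutoff fixed separately per campaign, cut at about 7.5% in these data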;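 also: 0% = DMSO wells and 100% = 10 µM SAHA wells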
INS-1E GSIS act: GLuc luminescence reporter in INS-1E cells, primary screen for activators of glucose-dependent secretion of insulin; hit rate 0.61% among 370,000; activation, % at 16.6 µM; INS-1E GLuc reporter insulin secretion, 2-3 h;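 active = lowest replicate activation of at least 40%, so every replicate reaches that level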;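 also: 0% = median of neutral control wells and 100% = median of IBMX positive control wells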
CaV13 FRET inh: Disruptors of the CACNA1D IQ motif to Ca2+-dependent inactivation inhibitor domain association, primary screening, Förster resonance energy transfer in intact living …. AID 743397. inhibition, % at 12.3 µM. HEK cells, CFP/YFP FRET ICDI-IQ, plate reader, 10 min; percent FRET-ratio fall versus neutral wells. hit rate 0.098% among 340,000;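 active = mean replicate inhibition of at least 30% and at least 1% of replicates passing that level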;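 also: 0% = median of the neutral control wells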
* marks the source's active call; other numbers are inactive results; . = no result given; + = active, no number.

SMILES	XiGFP reactiv	GAA850 FXN act	INS-1E GSIS act	CaV13 FRET inh
CCCCCCN1C[C@H](n2cc(COC(=O)c3ccccc3)nn2)[C@@H](O)C[C@@H]1c1ccccc1	0	-1	1	-6
Cc1ccc(S(=O)(=O)N(C)C[C@@H]2OCCCC[C@H](C)Oc3ccc(NC(=O)c4ccncc4)cc3C(=O)N([C@@H](C)CO)C[C@H]2C)cc1	0	.	-15	.
O=C1[C@H]2[C@@H](c3ccc(F)cc3)N3C(=O)N(c4ccc(Br)cc4)C(=O)[C@@]3(Cc3ccc(Cl)cc3)[C@H]2C(=O)N1C1CCCCC1	0	9.5*	-16	-11
COC(=O)C1=C(C)N(Cc2cccc(C(F)(F)F)c2)C(=NCc2ccc3c(c2)OCO3)NC1c1cccc(F)c1 (configuration not stated)	0	.	40*	-3
C/C=C/Cn1c(N2CCCCCC2)nc2c1c(=O)[nH]c(=O)n2C	.	3	62*	-1
Cc1c(C(=O)NCc2cccc(C(F)(F)F)c2)sc(=O)n1Cc1ccc(C(=O)N(C)C)cc1	0	-1	-27	47*
O=S(=O)(NCC1CCCO1)c1ccc(Cl)cc1 (configuration not stated)	0	1	2	-20
COCC(=O)Nc1ccc2c(c1)[C@@H]1C[C@@H](CC(=O)N3CCOCC3)O[C@H](CO)[C@@H]1O2	0	.	43	.
C/C(=N/Oc1nc(C)cc(C)n1)c1ccccc1	.	6	.	-4
CCS(=O)(=O)Nc1ccc2c(c1)C(=O)N(C)C[C@@H](OC)[C@H](C)CN(CCC(F)(F)F)[C@H](C)CO2	0	.	2	.
c1csc(C2Nc3ccccc3-c3nc4ccccc4n32)c1 (configuration not stated)	0	2	6	-2
COc1ccc(-c2cnnn2-c2ccc(N)cc2)cc1OC	.	1	53*	-4
O=C(CSCc1nc2c(nnn2Cc2ccc(F)cc2)c(=O)[nH]1)Nc1c(Cl)cc(Cl)cc1Cl	0	1	.	-4
Cc1ccc2sc(N3CCN(C(=O)c4ccc([N+](=O)[O-])o4)CC3)nc2c1C	0	-1	87*	-6
CC(C)NC(=O)N1C[C@@H]2C(c3ccc(Br)cc3)[C@H](C1)N2CC(F)(F)F (some centres not stated)	0	.	-6	.
Cc1cc(C)c2c(C)nn(-c3ccccc3)c2n1	.	2	.	-4
CCCc1cc(NCC2CCCO2)n2c(nc3ccccc32)c1C#N (configuration not stated)	.	-2	57*	-7
O=C1CNC[C@@H]2[C@@H](c3ccc(-c4ccccc4F)cc3)[C@H](CO)N12	0	.	16	.
COc1ccc(NC(=O)Nc2ccc3c(c2)CC(=O)N([C@@H](C)CO)C[C@@H](C)[C@@H](CN(C)S(C)(=O)=O)O3)cc1	-2	.	9	.
Cc1cc(C)n(-c2nc(NCCN(C)C)c3c4c(sc3n2)CCCC4)n1	0	2	53*	6
COc1cc2ccccc2cc1C(=O)Nc1ccc2oc(=O)ccc2c1	0	1	156*	-3
Cc1ccc(-c2cc(C(=O)N/N=C/c3ccco3)n[nH]2)s1	0	3	-4	-5
COc1ccc(CCNc2ccncn2)cc1OC	.	2	45*	-5
N#Cc1ccc(OCC(=O)OCC(=O)N2CCc3ccccc32)cc1	0	1	18	35*
COc1ccc(S(=O)(=O)NCCc2cn3cccc(C)c3n2)cc1OC	0	1	4	-12
SMILES	XiGFP reactiv	GAA850 FXN act	INS-1E GSIS act	CaV13 FRET inh
O=[N+]([O-])c1nn(-c2ccc3c(c2)OCCO3)n(O)c1=NCc1ccc(F)cc1	.	2	-12	-9
COc1ccc(/C=C/C(=O)c2ccc([N+](=O)[O-])o2)cc1OC	14*	.	-28	-7
CCOC(=O)c1cn(-c2ccccc2)nc1-c1ccncc1	.	2	40*	-9
O=c1c2ccccc2nnn1Cc1ccc2ccccc2c1	73*	4	26	-31
Cc1nc(C)c(-c2csc(Nc3cccc(O)c3)n2)s1	0	1	4	-5
COc1ccccc1CCn1cnc(-c2ccc(F)cc2)c1CC(C)C	0	.	120*	-12
CC(C)Cn1c(O)c(/C=C2\C=NN=C2c2ccccc2)sc1=S	0	3	83*	-3
COc1cc(/C=N\n2cnnc2)ccc1OCC(=O)Nc1ccc(C)cc1	.	3	.	-2
Cc1cccc([C@@H]2[C@@H]3C(=O)N(Cc4ccccc4)C(=O)[C@@H]3[C@]3(CC(C)C)C(=O)N(c4cccc(F)c4)C(=O)N23)c1	0	-2	4	-11
CCOc1cc(/C=N/NC(=O)CSc2cccc3cccnc23)ccc1O	0	0	66*	-5
CC(C)C#Cc1cnc2c(c1)C(=O)N([C@H](C)CO)C[C@@H](C)[C@H](CN(C)C(=O)Nc1ccccc1)O2	-1	.	12	.
Nc1sc(-c2ccccc2)cc1C(=O)NCCc1ccc(Cl)cc1	0	.	-14	-10
O=C(O)COc1ccccc1-c1ccccc1	0	-1	41*	-5
COc1ccc(-c2ncncc2-c2ccc(OC)c(OC)c2)c(O)c1	0	2	18	-18
Nc1[nH]c(C(=O)c2ccccc2)c(-c2ccc(Cl)cc2Cl)c1C(=O)c1ccc(Cl)cc1	0	.	-28	-4
C[C@H](CO)N1C[C@H](C)[C@H](CN(C)C(=O)C2CC2)Oc2cc(/C=C/c3ccccc3)ccc2S1(=O)=O	0	.	-27	.
COc1ccc(C(=O)N2CCc3cc(OC)c(OC)cc3C2c2ccc(OC)c(OC)c2)cc1OC (configuration not stated)	0	2	48*	-12
Cc1cc2oc3cc(NCCC4CCCN4C)ccc3c(=O)c2cc1C (configuration not stated)	0	4	.	77*
CN(C)C(=O)c1cccc(-c2ccc([C@H]3[C@@H](CO)N4CCCCN(C(=O)C5CCC5)C[C@@H]34)cc2)c1	0	.	1	.
CCOc1ccc(Nc2oc(-c3cccc(Cl)c3)nc2C#N)cc1	.	3	106*	-8
O=C(O)c1ccc(S(=O)(=O)NCc2ccc3c(c2)OCO3)cc1	0	2	43*	-18
